Results: publication PMC7345411 (ACS Omega, 2020)
Values joined by “and” are separate entries in the source; they are usually repeats but may differ in a detail not shown here. Equal values may be shown once.

Key:
HCT116 = test: MTT cell proliferation inhibition assay; type: cell-based; conditions: Homo sapiens, HCT-116, 72 h
[1] = Solubility in water by UV-visible spectrophotometry; type: physicochemical
HCT116 tumor = test: HCT116 xenograft tumor model in BALB/c nude mice; type: in vivo; conditions: dose 0.036 mmol/kg/d, daily injection for 21 days
Procedure, shortened: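 Nude mice given 5 × 10^5 viable HCT116 cells subcutaneously in the right flank. Daily injections into the left hypogastrium for 21 days. Test compound at 0.006, 0.012 or 0.018 mmol/kg/d. Comparators: 5-FU 0.036 mmol/kg/d and an uncrystallised 3:1 mix (5-FU 0.036 + NCM 0.012 mmol/kg/d), plus blank control. Mice euthanised; tumours weighed and examined by H&E (×100). TGI = (mean control weight − mean treated weight)/mean control weight.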

SMMC7721 = test: MTT cell proliferation inhibition assay; type: cell-based; conditions: Homo sapiens, SMMC-7721, 72 h
Acute toxicity study = type: in vivo; conditions: for Nd (number of dead animals) / R (%) = Nd/Ni: Ni 10; for LD50: in vivo, acute toxicity
HeLa = test: MTT cell proliferation inhibition assay; type: cell-based; conditions: Homo sapiens, 72 h
JEG3 = test: MTT cell proliferation inhibition assay; type: cell-based; conditions: Homo sapiens, JEG-3, 72 h
[2] = Pharmacokinetics after oral administration in rats; type: in vivo, Sprague-Dawley rats; conditions: 0.06 mmol/kg
Hep G2 = test: MTT cell proliferation inhibition assay; type: cell-based; conditions: Homo sapiens, HepG2, 72 h
[3] = dose 122.2/0.86 (mg/kg)/(mmol/kg)
[4] = dose 133.4/1.03 (mg/kg)/(mmol/kg)
[5] = dose 158.5/1.22 (mg/kg)/(mmol/kg)
[6] = Sprague-Dawley, rat, plasma, po

With `O=c1[nH]cc(F)c(=O)[nH]1` [5-FU, 5-Fluorouracil] the IC50 (HCT116) was 0.0325 µM, the solubility at 24 h [1] was 10500 µg/mL and 80000 µM and the “TGI (tumor growth inhibition)” value (HCT116 tumor) was 21.8%. For the same molecule, the “W̅ average tumor growth weight” value (HCT116 tumor) was 0.65 ± 0.10 g, the IC50 (SMMC7721) was 18.9 µM and the “probit (P + 5)” value (Acute toxicity study; [3]) was 3.720. The “Nd (number of dead animals)” value (Acute toxicity study; [3]) was 1, the “R (%) = Nd/Ni” value (Acute toxicity study; [3]) was 10% and the “probit (P + 5)” value (Acute toxicity study; [4]) was 5.520. The “Nd (number of dead animals)” value (Acute toxicity study; [4]) was 7, the “R (%) = Nd/Ni” value (Acute toxicity study; [4]) was 70% and the “probit (P + 5)” value (Acute toxicity study; [5]) was 6.28. For the same molecule, the “Nd (number of dead animals)” value (Acute toxicity study; [5]) was 9, the “R (%) = Nd/Ni” value (Acute toxicity study; [5]) was 90% and the LD50 (Acute toxicity study; LD50 95% confidence interval) was 380 to 2630 µmol/kg. It also gave an LD50 (Acute toxicity study; LD50 (median lethal dose)) of 1000 µmol/kg, an IC50 (HeLa) of 7.96 µM and an IC50 (JEG3) of 2.18 µM. The AUC(0-inf) [2, 6] was 5.07 ± 0.104 µM·h, the AUC(0-t) [2, 6] was 4.93 ± 0.076 µM·h and the CL/F [2, 6] was 197 mL/min/kg. For the same molecule, the Cmax [2, 6] was 7.99 ± 0.375 µM, the Tmax [2, 6] was 20 min and the half-life [2, 6] was 18.1 ± 3.72 min. The V1/F ([2]; oral, SD rats, n = 8) was 2.783 ± 0.915 L/kg, the t1/2α ([2]; oral, SD rats, n = 8) was 3.84 ± 0.78 min and the IC50 (Hep G2) was 3.86 µM.
